The results in this text go back to article PMC8662605 (Molecular Biology and Evolution, 2021).

Assay [1] deals with white-faced saki Tas2R16 (wild-type, 172N). Format: cell-based, white-faced saki (Pithecia pithecia).
In assay [2] the test system is 172K mutant of the white-faced saki Tas2R16. Kind of assay: functional heterologous cell expression assay, calcium mobilization, mutagenesis. Format: cell-based, white-faced saki (Pithecia pithecia). Particulars: for EC50: 172K mutant of white-faced saki Tas2R16. The method, boiled down: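 Saki Tas2R16 (wild-type, or the reverse 172K mutant made by site-directed mutagenesis) was expressed from HSV-tagged pcDNA5/FRT vectors, transiently transfected into HEK293 cells stably expressing chimeric Gα16-gust44. Calcium mobilisation on bitter stimulation was recorded on a fluorescence plate reader. EC50 came from nonlinear sigmoidal dose–response fits with variable slope. Cell-surface receptor expression was measured by imaging cytometry.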

Assay [3] concerns the target T1, human Tas2R16 (Homo sapiens, UniProt Q9NYV7).
T1 sequence (Q9NYV7 1-291): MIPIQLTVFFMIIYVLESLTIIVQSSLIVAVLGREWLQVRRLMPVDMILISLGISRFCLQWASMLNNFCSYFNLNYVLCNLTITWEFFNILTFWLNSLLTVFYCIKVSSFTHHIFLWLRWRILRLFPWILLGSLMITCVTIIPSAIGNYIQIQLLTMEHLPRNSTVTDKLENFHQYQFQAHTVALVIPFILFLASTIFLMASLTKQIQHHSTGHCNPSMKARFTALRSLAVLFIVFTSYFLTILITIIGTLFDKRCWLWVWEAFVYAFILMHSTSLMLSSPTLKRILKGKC
Format: cell-based.

Where [4] appears, read: 172K saki mutant versus wild-type (172N).

As for `O=Cc1ccccc1O[C@@H]1O[C@H](CO)[C@@H](O)[C@H](O)[C@H]1O` [helicin], the EC50 (commonly the concentration that produces a half-maximal response) in assay [1] worked out at 500 ± 40 µM; in assay [2] it was 0.89 ± 0.11 mM. Moreover, the “fold increased EC50 value compared with the wild-type” value in assay [2] (setting [4]) is roughly 2 fold. In addition, the “sensitivity compared with the wild-type” value in assay [2] (setting [4]) was “about 50%”.

As to `OCc1ccccc1O[C@@H]1O[C@H](CO)[C@@H](O)[C@H](O)[C@H]1O` [salicin], the EC50 amounted to 510 ± 30 µM in assay [1], 490 ± 80 µM in assay [3] and 1.12 ± 0.19 mM in assay [2]. Besides, the “sensitivity compared with the wild-type” value in assay [2] (setting [4]) was “about 50%”.
